Assays:
[1] = target: 72 kDa type IV collagenase (Homo sapiens, UniProt P08253); assay: Inhibition of MMP2
Procedure, shortened: (§1)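 Catalytic domains used at final levels of 85 nM (MMP-1), 24 nM (MMP-2), 18 nM (MMP-9) and 84 nM (MMP-12). Each enzyme was premixed with compound (serial 1:2 dilutions, 150 to 1.2) for 30 min at 37 °C. Substrate was added in 50 mM Hepes with 5 mM CaCl2 and 0.05% w/w Brij-35, pH 7.5, then incubated 30 min. Fluorescence read at ex 328/em 393 nm over 45 min, every 50 s.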

[2] = target: Macrophage metalloelastase (Homo sapiens, UniProt P39900); assay: Inhibition of MMP12; procedure, shortened: as §1
Sequence of Macrophage metalloelastase (P39900 whole entry): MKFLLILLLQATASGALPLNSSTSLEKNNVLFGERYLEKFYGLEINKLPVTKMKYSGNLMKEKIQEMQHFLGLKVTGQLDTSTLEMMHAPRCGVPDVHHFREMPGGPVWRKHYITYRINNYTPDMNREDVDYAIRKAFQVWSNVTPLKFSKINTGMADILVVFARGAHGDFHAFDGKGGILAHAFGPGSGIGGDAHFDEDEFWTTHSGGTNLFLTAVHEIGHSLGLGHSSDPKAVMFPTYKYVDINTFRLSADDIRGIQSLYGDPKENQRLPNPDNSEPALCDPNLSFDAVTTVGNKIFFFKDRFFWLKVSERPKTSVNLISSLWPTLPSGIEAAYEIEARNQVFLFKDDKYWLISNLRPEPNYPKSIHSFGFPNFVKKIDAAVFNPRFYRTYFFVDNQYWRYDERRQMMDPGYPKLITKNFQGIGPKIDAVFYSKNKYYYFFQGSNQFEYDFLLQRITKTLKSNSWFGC

[3] = target: Matrix metalloproteinase-9 (Homo sapiens, UniProt P14780); assay: Inhibition of MMP9; procedure, shortened: as §1
Sequence of Matrix metalloproteinase-9 (P14780 whole entry): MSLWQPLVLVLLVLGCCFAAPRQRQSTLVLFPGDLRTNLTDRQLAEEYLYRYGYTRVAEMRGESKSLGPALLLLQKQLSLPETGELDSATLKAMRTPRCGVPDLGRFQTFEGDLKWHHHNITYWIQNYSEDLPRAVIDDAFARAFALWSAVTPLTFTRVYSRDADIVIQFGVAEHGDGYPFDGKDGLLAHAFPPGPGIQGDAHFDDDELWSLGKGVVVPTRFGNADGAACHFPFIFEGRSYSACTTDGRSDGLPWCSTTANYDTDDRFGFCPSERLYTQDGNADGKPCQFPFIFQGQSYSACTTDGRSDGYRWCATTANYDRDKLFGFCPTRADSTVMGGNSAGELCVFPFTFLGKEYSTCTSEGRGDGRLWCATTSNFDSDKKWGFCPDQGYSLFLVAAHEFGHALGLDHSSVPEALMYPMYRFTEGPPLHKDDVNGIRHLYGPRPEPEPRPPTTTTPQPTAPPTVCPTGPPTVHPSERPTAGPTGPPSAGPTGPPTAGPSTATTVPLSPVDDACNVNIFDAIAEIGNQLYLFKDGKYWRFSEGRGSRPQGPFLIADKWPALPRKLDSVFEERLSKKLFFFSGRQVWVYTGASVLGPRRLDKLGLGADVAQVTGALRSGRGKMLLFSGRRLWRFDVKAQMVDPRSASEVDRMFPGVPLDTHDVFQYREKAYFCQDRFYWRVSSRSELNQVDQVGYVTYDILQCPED

Interstitial collagenase = target: T1, Interstitial collagenase (Homo sapiens, UniProt P03956); assay: Inhibition of MMP1; procedure, shortened: as §1
T1 sequence (P03956 whole entry): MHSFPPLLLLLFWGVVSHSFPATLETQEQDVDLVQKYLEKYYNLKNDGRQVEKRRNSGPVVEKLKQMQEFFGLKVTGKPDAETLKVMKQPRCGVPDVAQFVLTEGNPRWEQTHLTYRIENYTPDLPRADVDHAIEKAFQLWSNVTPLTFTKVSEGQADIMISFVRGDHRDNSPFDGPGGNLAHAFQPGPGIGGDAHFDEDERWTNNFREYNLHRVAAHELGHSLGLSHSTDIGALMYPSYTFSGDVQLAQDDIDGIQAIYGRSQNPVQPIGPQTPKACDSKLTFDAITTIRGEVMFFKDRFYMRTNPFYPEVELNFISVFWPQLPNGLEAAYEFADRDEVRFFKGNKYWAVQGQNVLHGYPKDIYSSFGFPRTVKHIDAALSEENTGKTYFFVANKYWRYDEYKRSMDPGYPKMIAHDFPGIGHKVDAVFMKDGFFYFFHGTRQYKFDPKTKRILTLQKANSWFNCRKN

Sequence of 72 kDa type IV collagenase (P08253 whole entry, the tested form may be a part): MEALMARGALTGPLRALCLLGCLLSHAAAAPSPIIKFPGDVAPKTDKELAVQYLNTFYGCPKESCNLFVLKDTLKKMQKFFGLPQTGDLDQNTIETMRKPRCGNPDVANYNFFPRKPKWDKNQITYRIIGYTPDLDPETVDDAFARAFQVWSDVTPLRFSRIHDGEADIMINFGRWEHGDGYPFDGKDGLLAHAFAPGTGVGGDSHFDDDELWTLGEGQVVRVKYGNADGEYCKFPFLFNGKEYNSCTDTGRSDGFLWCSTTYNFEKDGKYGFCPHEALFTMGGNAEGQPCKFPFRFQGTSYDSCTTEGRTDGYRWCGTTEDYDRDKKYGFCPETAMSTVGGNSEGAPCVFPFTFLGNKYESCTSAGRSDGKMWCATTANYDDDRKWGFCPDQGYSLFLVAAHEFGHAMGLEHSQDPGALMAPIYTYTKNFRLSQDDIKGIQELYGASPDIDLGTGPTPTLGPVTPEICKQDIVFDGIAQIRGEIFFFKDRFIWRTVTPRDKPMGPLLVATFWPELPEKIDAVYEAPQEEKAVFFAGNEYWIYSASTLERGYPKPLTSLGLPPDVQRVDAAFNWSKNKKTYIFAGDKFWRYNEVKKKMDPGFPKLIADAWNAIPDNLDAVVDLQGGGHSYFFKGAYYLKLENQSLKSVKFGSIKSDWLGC

Row | IC50 [1] [µM] | IC50 [2] [µM] | IC50 [3] [µM] | IC50 (Interstitial collagenase) [µM] | Compound
1 | 112 | 64 | 101 | 24 | O=C(OCc1ccc(C(F)(F)F)cc1)c1cccc(=O)[nH]1
2 | 70 | 69 | 88 | 69 | COc1cccc(COC(=O)c2cccc(=O)[nH]2)c1
3 | 71 | 68 | 76 | 64 | O=C(OCc1ccccc1F)c1cccc(=O)[nH]1
4 | 71 | 65 | 3 | 23 | O=C(OCc1ccc(F)cc1)c1cccc(=O)[nH]1
5 | 66 | 60 | 60 | 35 | O=C(OCc1c(F)cccc1F)c1cccc(=O)[nH]1
6 | 39 | 31 | 33 | 16 | O=C(OCc1c(F)cc(F)cc1F)c1cccc(=O)[nH]1
7 | 73 | 69 | 68 | 65 | Cc1ccc(COC(=O)c2cccc(=O)[nH]2)cc1
8 | 5 | 46 | 67 | 25 | O=C(OCc1cccc(Cl)c1)c1cccc(=O)[nH]1
9 | > 150 | 82 | > 150 | 28 | O=C(OCc1cccc(C(F)(F)F)c1)c1cccc(=O)[nH]1
10 | 69 | 47 | 68 | 26 | O=C(OCc1ccc(Cl)cc1)c1cccc(=O)[nH]1
11 | 68 | 31 | 67 | 22 | O=C(OCc1cccc(Br)c1)c1cccc(=O)[nH]1
12 | 86 | 56 | 67 | 30 | O=C(OCc1cc(F)c(F)cc1F)c1cccc(=O)[nH]1
13 | 70 | 16 | 50 | 28 | O=C(OCc1cccc(F)c1)c1cccc(=O)[nH]1
14 | 65 | 69 | 69 | 30 | O=C(OCc1ccccc1)c1cccc(=O)[nH]1
15 | 70 | 100 | 85 | 70 | O=C(OCc1cc(F)ccc1F)c1cccc(=O)[nH]1
16 | 69 | 20 | 71 | 41 | O=C(OCc1cc(F)cc(F)c1)c1cccc(=O)[nH]1

Further lines, the compound ahead of its results:

Row | Compound | IC50 [1] [µM] | IC50 [2] [µM] | IC50 [3] [µM] | IC50 (Interstitial collagenase) [µM]
17 | C1=C(n2cc(C3=NCCO3)nn2)CCCC1 | > 150 | > 150 | > 150 | > 150
18 | O=C(OC1CCC1)c1cccc(=O)[nH]1 | 66 | 51 | 62 | 25
19 | COc1ccc(COC(=O)c2cccc(=O)[nH]2)cc1 | 110 | 105 | 100 | 99
20 | O=C(OCCCCOc1ccccc1)c1cccc(=O)[nH]1 | 90 | 82 | 94 | 67
21 | O=C(OCc1c(F)c(F)c(F)c(F)c1F)c1cccc(=O)[nH]1 | 64 | 63 | 69 | 19
22 | O=C(OCc1ccccc1Br)c1cccc(=O)[nH]1 | 57 | 44 | 59 | 19
23 | CC(C)=CCOC(=O)c1cccc(=O)[nH]1 | 72 | 67 | 69 | 37
24 | CC#CCOC(=O)c1cccc(=O)[nH]1 | 70 | 71 | 68 | 50
25 | O=C(OC1CCCCC1)c1cccc(=O)[nH]1 | 101 | 71 | 94 | 32
26 | O=C(OCCc1ccccc1)c1cccc(=O)[nH]1 | 69 | 68 | 81 | 47
27 | O=C(OCc1ccccc1Cl)c1cccc(=O)[nH]1 | 69 | 68 | 81 | 51
28 | O=C(OCCOc1ccccc1)c1cccc(=O)[nH]1 | > 150 | 79 | 127 | 59
